For five compounds, IC50 results are on record in ChEMBL document CHEMBL2203163, “Bromine- and chlorine-containing aeruginosins from Microcystis aeruginosa bloom material collected in Kibbutz Geva, Israel” (J Nat Prod, 2012).

Assay [1] can be described thus: Inhibition of trypsin. Put shortly:
(§1)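 Protease-inhibition assay read on a microplate (ELISA-type) reader. Activity is reported as IC50.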

Assay [2] is described as follows: Inhibition of thrombin. Put shortly: as §1

`CC(C)C[C@@H](NC(=O)[C@H](O)Cc1cc(Cl)c(O)c(Cl)c1)C(=O)N1[C@H](C(=O)NCCCCNC(=N)N)C[C@@H]2CC[C@@H](O)C[C@@H]21`: the results for the IC50 in assay [1] and in assay [2] were 8.5 µM and over 45.5 µM, respectively.
Taken in the same sequence, the figures for `CC[C@H](C)[C@@H](NC(=O)[C@H](O)Cc1cc(Br)c(O)c(Br)c1)C(=O)N1[C@H](C(=O)NCCCCNC(=N)N)C[C@@H]2CC[C@@H](OS(=O)(=O)O)C[C@@H]21` (relative stereo) were 18.2 µM and over 45.5 µM.
For `CC[C@H](C)[C@@H](NC(=O)[C@H](O)Cc1cc(Br)c(O)c(Br)c1)C(=O)N1[C@H](C(=O)NCCCCNC(=N)N)C[C@@H]2CC[C@@H](O)C[C@@H]21` (relative stereo), the figures for the IC50 in assay [1] and in assay [2] were 2.3 µM and 12.9 µM, respectively.
Taken in the same sequence, the figures for `CC[C@H](C)[C@@H](NC(=O)[C@H](O)Cc1cc(Cl)c(O)c(Br)c1)C(=O)N1[C@H](C(=O)NCCCCNC(=N)N)C[C@@H]2CC[C@@H](OS(=O)(=O)O)C[C@@H]21` (relative stereo) were 12.2 µM and over 45.5 µM.
Taken in the same sequence, the figures for `CC[C@H](C)[C@@H](NC(=O)[C@H](O)Cc1cc(Cl)c(O)c(Br)c1)C(=O)N1[C@H](C(=O)NCCCCNC(=N)N)C[C@@H]2CC[C@@H](O)C[C@@H]21` (relative stereo) were 3.2 µM and 12.8 µM.
